SENP6 inh: inhibitors of human SENP6 protease | Q9GZR1 | Recombinant SENP6 catalytic domain, aminoluciferin luminescence | inhibition, % at 10 µM | 330,000 compounds, 1.8% hits | AID 2599;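 active = inhibition above about 50% at the single tested dose, limit read from the data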
SENP8 block-1: SENP8 (human) protease inhibition; Q96LD8; inhibition, % at 20 µM; recombinant SENP8, Nedd8 substrate fluorescence; 360,000 compounds, 0.64% hits; in the data active = inhibition mostly above about 40%, no sharp cut-off; inactive = mostly below about 27%
SENP1 FRET inh: inhibitors of human SENP1 SUMO protease catalytic domain; inhibition, % at 10 µM; 360,000 compounds, 0.21% hits; recombinant SENP1 catalytic domain, CyPet-SUMO1-YPet FRET cleavage; Q9P0U3; AID 624204;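 active = inhibition at least 30% at 10 µM, raw YFP signal under a set limit, fluorescence ratio 0.5 to 1.5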
Target sequence (Q9P0U3 419-644 limits assumed): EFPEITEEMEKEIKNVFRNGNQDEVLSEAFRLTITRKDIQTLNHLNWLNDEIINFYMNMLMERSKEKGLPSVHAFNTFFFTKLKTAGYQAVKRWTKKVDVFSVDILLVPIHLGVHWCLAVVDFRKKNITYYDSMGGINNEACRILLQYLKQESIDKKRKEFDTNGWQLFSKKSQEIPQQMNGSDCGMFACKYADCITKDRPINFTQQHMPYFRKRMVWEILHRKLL
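Test system: human SENP1 catalytic domain; medium: Tris pH 8 buffer plus EDTA, NaCl, BME, BSA, NP40, catalase; incubation: 50 min reaction at room temperature; technique: FRET, CFP and YFP emission; controls: no-enzyme low control and enzyme-plus-DMSO high control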
SENP7 inh: SENP7 protease inhibition; recombinant SENP7, Z-RLRGG-aminoluciferin luminescence, 40 min; inhibition, % at 5 µM; 330,000 compounds, 1.5% hits; AID 434973;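 active = inhibition above about 50% at the single test dose, limit read from the data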
SENP8 block-2: SENP8 protease inhibition. 330,000 compounds, 1.2% hits. Q96LD8. purified SENP8, Z-RLRGG-aminoluciferin cleavage, luminescence. inhibition, % at 10 µM. AID 2540; in the data active = inhibition above about 50%
Platelet DG rel: modulates dense granule release in human platelets; 300,000 compounds, 0.22% hits; human platelet-rich plasma, SFLLRN dense granule ATP release, luminescence; inhibition, %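 (compounds screened at 7.5 µM in platelet-rich plasma)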;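 active = mean replicate score, as percent of positive control, at or above 50; inconclusive = mean below 50 but at least one replicate at or above 50; inactive = mean and every replicate below 50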
SENP8 confirm: confirmation of human SENP8 protease inhibitors; 6,200 compounds, 40% hits; AID 488912; Recombinant SENP8, Z-RLRGG-aminoluciferin luminescence, 60 min; shares compounds with SENP7 inh; inhibition, % at 12.5 µM;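 active = mean inhibition across replicates above about 50%, limit read from the data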
SENP6 confirm: confirmation of human SENP6 protease inhibitors; shares compounds with SENP7 inh; recombinant SENP6, Z-RLRGG-aminoluciferin luminescence; inhibition, % at 12.5 µM; 6,200 compounds, 58% hits; AID 488915
SENP7 conf: human SENP7 inhibition, confirmed | AID 488917 | shares compounds with SENP7 inh | 6,200 compounds, 69% hits | inhibition, % at 12.5 µM | recombinant SENP7, Z-RLRGG-aminoluciferin luminescence, 40 min
Casp3 select: selectivity test for SENP inhibitors: human caspase-3 inhibition. shares compounds with SENP7 inh. purified caspase-3, Z-DEVD-aminoluciferin luminescence, 60 min. inhibition, % at 12.5 µM. 6,200 compounds, 60% hits;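 active = mean inhibition above about 50%, limit read from the data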
Target sequence (P42574 28-227 limits assumed): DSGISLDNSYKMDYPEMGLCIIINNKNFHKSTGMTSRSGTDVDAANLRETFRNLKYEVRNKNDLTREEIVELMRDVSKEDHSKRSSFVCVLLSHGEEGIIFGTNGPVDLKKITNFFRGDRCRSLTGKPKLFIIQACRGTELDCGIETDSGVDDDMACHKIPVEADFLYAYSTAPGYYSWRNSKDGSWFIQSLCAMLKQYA
Luc interf: interferes with luciferase luminescence in SENP counter-screen. shares compounds with SENP7 inh. Pre-incubated SENP8/Z-RLRGG-aminoluciferin, luciferase luminescence interference. inhibition, % at 12.5 µM. 6,200 compounds, 39% hits. AID 488919;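 active = mean inhibition above about 50% when retested at one dose, limit read from the data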
Each line names hits and unclear results; the compound was inactive in the other large screens (follow-up assays come after a bar, where shown). This is a sample that favours compounds with a hit; in the whole collection about 2.6% have one here.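 The calls were made as follows, unless noted: active = mean inhibition above about 50% in the one-dose retest (limit read from the data); inactive = the rest.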

CC(=O)Nc1ccc(C=C(C#N)c2ccc(C)cc2)cc1	none (no result: SENP6 inh, SENP7 inh, SENP8 block-2, Platelet DG rel)
O=c1c2ccccc2nnn1CSc1ccc2c(c1)OCCO2	SENP7 inh 63 | SENP8 confirm 72 | SENP6 confirm 70 | SENP7 conf 87 | Casp3 select 72 | Luc interf 71
N#C/C(=C\c1cccs1)C(=O)Nc1ccccn1	SENP6 inh 59, SENP7 inh 64 | SENP8 confirm inactive | SENP6 confirm inactive | SENP7 conf 83 | Casp3 select 71 | Luc interf inactive
COc1cccc(C=Nc2cccc3c(=O)[nH][nH]c(=O)c23)c1O	SENP6 inh 67, SENP7 inh 93, SENP8 block-2 65 | SENP8 confirm inactive | SENP6 confirm inactive | SENP7 conf inactive | Casp3 select inactive | Luc interf inactive
Nc1nc(Nc2cccc(F)c2)nc2ccccc12	SENP6 inh 96, SENP7 inh 90, SENP8 block-2 88 | SENP8 confirm 96 | SENP6 confirm 96 | SENP7 conf 102 | Casp3 select 91 | Luc interf 96
O=C(Cc1ccccc1)NNC(=O)Nc1ccc(Cl)c(Cl)c1	none
CC1(C(=O)Nc2ccc3c(c2)OCCO3)CSCC(=O)N1C1CC1 (stereo not drawn)	none (no result: SENP6 inh, SENP7 inh, SENP8 block-2, Platelet DG rel)
O=c1[nH]c(/C(Cl)=C/c2c(F)cccc2Cl)nc2cc(Cl)ccc12	none
CC(C)(C)OC(=O)NCCCC[C@H](NC(=O)c1nc[nH]c1C(=O)N1CCc2ccccc2C1)C(=O)OC(C)(C)C	none
c1c2c(cc3sc(N4CCOCC4)nc13)OCCO2	SENP6 inh 94.1, SENP7 inh 93.6, SENP8 block-2 88.9, Platelet DG rel 56.7 | SENP8 confirm 89.0 | SENP6 confirm 92.7 | SENP7 conf 100.2 | Casp3 select 96.2 | Luc interf 57.3
O=C(Nc1nc(-c2cc(F)ccc2F)cs1)c1ccccn1	none
O=C(CSc1nnc2ccccn12)Nc1ccccc1C(=O)O	none
O=C(NCC(=O)N1CCN(c2ccccn2)CC1)c1ccc(Br)o1	none
Cc1cccc(NC(=O)c2cc3c(s2)-c2c(C)cccc2OC3)n1	SENP7 inh 86 | SENP8 confirm inactive | SENP6 confirm inactive | SENP7 conf inactive | Casp3 select inactive | Luc interf inactive
Cc1ccc(O)c(C(=O)c2cnn(-c3ccccc3)c2)c1	SENP6 inh 53 | SENP8 confirm inactive | SENP6 confirm inactive | SENP7 conf inactive | Casp3 select inactive | Luc interf inactive
CCOC(=O)c1cccc(N/C=C/C(=O)c2ccc(OC)c(OC)c2)c1	none
O=C(N/N=C/c1ccc(OC(=O)c2cccs2)cc1)c1cccc(F)c1	SENP7 inh 72 | SENP8 confirm inactive | SENP6 confirm inactive | SENP7 conf inactive | Casp3 select inactive | Luc interf inactive
Cc1ccc(-c2csc(Nc3ccccn3)n2)cc1	SENP6 inh 91.4, SENP7 inh 88.9, SENP8 block-2 87.2 | SENP8 confirm 92.2 | SENP6 confirm 92.1 | SENP7 conf 98.1 | Casp3 select 68.7 | Luc interf 77.1
COc1ccc(/C=C2/CCc3ccccc3C2=O)cc1OC	SENP6 inh 58.6 | SENP8 confirm 64.7 | SENP6 confirm 62.8 | SENP7 conf 59.8 | Casp3 select inactive | Luc interf inactive
Cc1cc(NC(=O)c2ccccc2)ncc1NC(=O)c1cccs1	SENP6 inh 64, SENP8 block-2 72 | SENP8 confirm 76 | SENP6 confirm 74 | SENP7 conf 93 | Casp3 select 90 | Luc interf 80

Bioassay records deposited in PubChem by several laboratories.
